Test results reported in ChEMBL document CHEMBL1157909, “Targeting multiple chorismate-utilizing enzymes with a single inhibitor: validation of a three-stage design” (J Med Chem, 2010).
Active and inactive are the calls of the source. The calls are words filed in the database; no cut-off is given here.

Tests used:
[1] = target: Aminodeoxychorismate synthase component 1 PabB (Escherichia coli K-12) (UniProt P05041); test: Competitive inhibition of Escherichia coli K12 ADCS by double reciprocal plot in presence of cofactor Mg2+
Aminodeoxychorismate synthase component 1 PabB (Escherichia coli K-12), sequence (P05041 whole entry, looked up): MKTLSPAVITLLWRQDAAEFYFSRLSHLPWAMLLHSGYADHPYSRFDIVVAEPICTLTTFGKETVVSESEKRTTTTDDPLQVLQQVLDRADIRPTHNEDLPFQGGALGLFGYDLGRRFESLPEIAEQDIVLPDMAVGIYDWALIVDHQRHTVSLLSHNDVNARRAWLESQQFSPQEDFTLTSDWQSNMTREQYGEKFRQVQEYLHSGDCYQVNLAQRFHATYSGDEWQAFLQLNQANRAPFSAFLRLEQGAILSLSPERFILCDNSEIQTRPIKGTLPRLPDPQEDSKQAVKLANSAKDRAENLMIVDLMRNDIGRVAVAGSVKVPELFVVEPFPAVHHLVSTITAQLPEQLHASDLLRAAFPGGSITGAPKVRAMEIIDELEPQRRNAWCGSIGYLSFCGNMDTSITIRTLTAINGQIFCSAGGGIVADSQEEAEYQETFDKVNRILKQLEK

[2] = target: T1, Anthranilate synthase component 1 (Salmonella typhimurium (strain LT2 / SGSC1412 / ATCC 700720), UniProt P00898); test: Inhibition of Salmonella Typhimurium anthranilate synthase trpE:trpD […] coexpressing stop codon in trpD gene for encoding aminotransferase activity by spectrophotometry for enzyme-inhibitor complex; set-up: species or system Salmonella enterica subsp. enterica serovar Typhimurium
T1 sequence (P00898 whole entry): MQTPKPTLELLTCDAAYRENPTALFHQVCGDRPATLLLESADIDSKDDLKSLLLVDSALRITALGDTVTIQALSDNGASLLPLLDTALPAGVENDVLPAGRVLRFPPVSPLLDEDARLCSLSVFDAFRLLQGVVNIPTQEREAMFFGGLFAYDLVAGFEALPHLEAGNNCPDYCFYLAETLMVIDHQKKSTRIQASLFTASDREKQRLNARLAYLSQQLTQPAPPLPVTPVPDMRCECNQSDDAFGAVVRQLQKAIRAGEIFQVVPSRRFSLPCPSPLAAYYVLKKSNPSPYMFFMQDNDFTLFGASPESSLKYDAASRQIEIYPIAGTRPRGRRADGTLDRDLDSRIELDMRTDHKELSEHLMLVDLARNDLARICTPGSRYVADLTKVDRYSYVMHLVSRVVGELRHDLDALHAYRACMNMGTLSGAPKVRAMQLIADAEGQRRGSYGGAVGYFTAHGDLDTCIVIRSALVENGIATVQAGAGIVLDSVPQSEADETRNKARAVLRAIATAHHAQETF

[3] = target: Aminodeoxychorismate synthase component 1 PabB (Escherichia coli K-12) (UniProt P05041); test: Competitive inhibition of Escherichia coli K12 ADCS using chorismate as substrate by double reciprocal plot
[4] = target: T2, Isochorismate synthase EntC (Escherichia coli K-12) (UniProt P0AEJ2); test: Noncompetitive inhibition of Escherichia coli K12 IS expressed in Escherichia coli BL21(DE3) by double reciprocal plot in presence of cofactor Mg2+
T2 sequence (whole entry): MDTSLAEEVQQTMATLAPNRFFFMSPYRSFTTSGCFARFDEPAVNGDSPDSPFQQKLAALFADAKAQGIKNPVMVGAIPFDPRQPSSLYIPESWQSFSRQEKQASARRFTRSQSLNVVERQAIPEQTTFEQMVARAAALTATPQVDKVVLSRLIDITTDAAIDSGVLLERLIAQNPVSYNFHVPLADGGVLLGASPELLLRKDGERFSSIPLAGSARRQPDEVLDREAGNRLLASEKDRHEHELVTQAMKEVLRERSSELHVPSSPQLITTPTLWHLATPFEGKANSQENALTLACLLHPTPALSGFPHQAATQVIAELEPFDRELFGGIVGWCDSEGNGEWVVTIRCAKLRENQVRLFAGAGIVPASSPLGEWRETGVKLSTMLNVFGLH
Summary of the method: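 IS (75 nM) in an EntB/LDH coupled assay, with NADH loss read at 340 nm, 25 °C. Buffer: 50 mM triethanolamine pH 7.8, 100 μM NADH. Chorismate was held saturating at 200 μM while Mg2+ was varied 5–500 μM. Inhibitor ranged 10 μM–8 mM; the inhibition pattern came from initial rates.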

[5] = target: Anthranilate synthase component 1 (Salmonella typhimurium (strain LT2 / SGSC1412 / ATCC 700720), UniProt P00898); test: Inhibition of Salmonella Typhimurium anthranilate synthase trpE:trpD […] coexpressing stop codon in trpD gene for encoding aminotransferase activity by spectrophotometry for enzyme-substrate-inhibitor complex; set-up: species or system Salmonella enterica subsp. enterica serovar Typhimurium
[6] = target: T3, Anthranilate synthase component 1 (Salmonella typhimurium (strain LT2 / SGSC1412 / ATCC 700720)) (UniProt P00898); test: Mixed-type inhibition of Salmonella Typhimurium anthranilate synthase trpE expressed in Escherichia coli BL21(DE3) using chorismate as substrate by double reciprocal plot; conditions: Salmonella enterica subsp. enterica serovar Typhimurium
T3 sequence (whole entry): T1 sequence (P00898 whole entry)
Summary of the method: (§1)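 S. typhimurium anthranilate synthase partial complex (TrpE2TrpG2), 2.2 nM, in a fluorescence assay read at 390 nm emission, 313 nm excitation, 25 °C. Buffer: 100 mM phosphate pH 7.0, 20 mM L-glutamine, 5 mM MgCl2 (saturating). Reactions were started with enzyme. Inhibitor ranged 10 μM–8 mM; chorismate ranged 0.5–5 KM. Ki versus chorismate came from initial rates.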

[7] = target: T2, Isochorismate synthase EntC (Escherichia coli K-12); test: Competitive inhibition of Escherichia coli K12 IS expressed in Escherichia coli BL21(DE3) using chorismate as substrate by double reciprocal plot
Summary of the method: (§2)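 Isochorismate synthase EntC (His-tagged, pET28a, BL21(DE3)) at 75 nM, coupled to excess EntB (2 μM) and 2 units LDH. Read-out was NADH oxidation at 340 nm, 25 °C. Buffer: 50 mM triethanolamine pH 7.8, 1 mM MgCl2 (saturating), 100 μM NADH. Inhibitor ranged 10 μM–8 mM; chorismate ranged 0.5–5 KM. Ki versus chorismate came from initial rates.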

[8] = target: T3, Anthranilate synthase component 1 (Salmonella typhimurium (strain LT2 / SGSC1412 / ATCC 700720)); test: Competitive inhibition of Salmonella Typhimurium anthranilate synthase trpE expressed in Escherichia coli BL21(DE3) by double reciprocal plot in presence of cofactor Mg2+; conditions: Salmonella enterica subsp. enterica serovar Typhimurium
[9] = target: T4, Isochorismate synthase EntC (Escherichia coli K-12, UniProt P0AEJ2); test: Inhibition of Escherichia coli K12 IS expressed in Escherichia coli BL21(DE3) by spectrophotometry
T4 sequence (P0AEJ2 whole entry): T2 sequence (whole entry)
Summary of the method: as §2

[10] = target: Aminodeoxychorismate synthase component 1 PabB (Escherichia coli K-12) (UniProt P05041); test: Noncompetitive inhibition of Escherichia coli K12 ADCS by double reciprocal plot in presence of cofactor Mg2+
[11] = target: Aminodeoxychorismate synthase component 1 PabB (Escherichia coli K-12) (UniProt P05041); test: Noncompetitive inhibition of Escherichia coli K12 ADCS using chorismate as substrate by double reciprocal plot
[12] = target: T3, Anthranilate synthase component 1 (Salmonella typhimurium (strain LT2 / SGSC1412 / ATCC 700720)); test: Noncompetitive inhibition of Salmonella Typhimurium anthranilate synthase trpE expressed in Escherichia coli BL21(DE3) using chorismate as substrate by double reciprocal plot; conditions: Salmonella enterica subsp. enterica serovar Typhimurium
Summary of the method: as §1

Activity [10] | Activity [11] | Activity [12] | Structure (SMILES) | Activity [1] | Ki [2] [µM] | Activity [3] | Activity [4] | Ki [5] [µM] | Activity [6] | Activity [7] | Activity [8] | Ki [9] [µM]
– | – | – | Cc1ccc(C(=O)N[C@@H](CCCCNC(=O)c2cccc(OCC(=O)O)c2)C(=O)N[C@@H](Cc2cccc(Cl)c2)C(N)=O)c([N+](=O)[O-])c1O | Active | 20 | Active | Active | 54 | Active | Active | Active | 210
– | – | – | O=C(O)COc1cccc(C(=O)O)c1 | Active | 210 | Active | Active | 550 | Active | Active | Active | 1300
Active | Active | Active | Cc1ccc(C(=O)N[C@@H](C)C(=O)N[C@@H](Cc2cccc(Cl)c2)C(N)=O)c([N+](=O)[O-])c1O | – | 200 | – | Active | – | – | Active | – | 500
– | – | – | NC(=O)C1(NC(=O)[C@H](CCCNC(=O)c2cccc(OCC(=O)O)c2)NC(=O)c2ccc(Oc3ccccc3)cc2)CCS(=O)(=O)CC1 | Active | 570 | Active | Active | 1020 | Active | Active | Active | 170
– | – | – | Cc1ccc(C(=O)N[C@@H](CSCCCNC(=O)c2cccc(OCC(=O)O)c2)C(=O)N[C@@H](Cc2cccc(Cl)c2)C(N)=O)c([N+](=O)[O-])c1O | Active | 96 | Active | Active | – | Active | Active | Active | 150
– | – | – | NC(=O)C1(NC(=O)[C@H](CCCNC(=O)c2cccc(OCC(=O)O)c2)NC(=O)c2ncccc2C(=O)c2ccccc2)CCCCC1 | Active | 490 | Active | Active | 1080 | Active | Active | Active | 430
– | – | – | CC(C(=O)N[C@@H](CCCNC(=O)c1cccc(OCC(=O)O)c1)C(=O)NCCc1cccc2c1oc1c(CCC(N)=O)cccc12)c1ccc([N+](=O)[O-])cc1 (stereo not given in full) | Active | 250 | Active | Active | 110 | Active | Active | Active | 190
– | – | – | Cc1ccc(C(=O)N[C@@H](CCCNC(=O)c2cccc(OCC(=O)O)c2)C(=O)N[C@@H](Cc2ccc(C#N)cc2)C(N)=O)c([N+](=O)[O-])c1O | Active | 28 | Active | Active | 81 | Active | Active | Active | 260
Active | Active | – | Cc1ccc(C(=O)N[C@@H](CCCCN)C(=O)N[C@@H](Cc2cccc(Cl)c2)C(N)=O)c([N+](=O)[O-])c1O | – | 110 | – | Active | – | – | Active | – | 790
– | – | – | Cc1ccc(C(=O)N[C@@H](CCCNC(=O)c2cccc(OCC(=O)O)c2)C(=O)N[C@@H](Cc2cccc(Cl)c2)C(N)=O)c([N+](=O)[O-])c1O | – | 41 | Active | Active | – | – | Active | Active | 360
– | – | – | NC(=O)c1cccc(OCC(=O)O)c1 | Active | 760 | Active | Active | 2600 | Active | Active | Active | 2600
